Data on 9 molecules can be found in PMC8817670 (Journal of medicinal chemistry, 2021).

Data set [1] addresses TSPO in human U87MG cells (Homo sapiens, UniProt P30536). As to the kind of experiment: [3H]PK11195 displacement binding, human U87MG cell membranes. The conditions noted are these: for lipE human U87MG: lipE = pKi – logD.
The test system of data set [2] is human cerebellum TSPO, LAB genotype. The data set can be described thus: [3H]PK11195 binding assay, human cerebellum homogenates, LAB genotype. The conditions noted are these: human cerebellum genotype sensitivity in vitro.
For data set [3], the target named is T1, human cerebellum TSPO, LAB genotype (Homo sapiens, UniProt P30536). The data set is described as above.
The next data set in a line: Measurement of logD. Type of data set: physicochemical. The conditions noted are these: for logD7.4: n-octanol / sodium phosphate buffer pH 7.4, RT, n = 6; for logD: n-octanol/sodium phosphate buffer, pH 7.4. In outline:
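Shake-flask partition of each radiolabelled test compound between 1-octanol and sodium phosphate buffer (pH 7.4) at room temperature; logD taken from the distribution coefficient of radioactivity between the two phases.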

The target in data set [4] is T2, human cerebellum TSPO, HAB genotype (Homo sapiens, UniProt P30536). The data set can be described thus: [3H]PK11195 binding assay, human cerebellum homogenates, HAB genotype. The conditions noted are these: for lipE HAB: lipE = pKi – logD.
In data set [5] the target is T3, TSPO in rat kidney (Rattus norvegicus, UniProt P16257). The data set can be described thus: [3H]PK11195 displacement binding, rat kidney membranes. The conditions noted are these: for lipE rat kidney: lipE = pKi – logD.
Data set [6] deals with T3, TSPO in rat kidney. The conditions noted are these: cited from earlier work.
In data set [7] the test system is human cerebellum TSPO, LAB genotype. The conditions noted are these: cited from earlier work.
Data set [8] concerns the target T1, human cerebellum TSPO, LAB genotype. The conditions noted are these: read-out: LAB Ki; cited from earlier work.
For data set [9], the target named is T2, human cerebellum TSPO, HAB genotype. The conditions noted are these: cited from earlier work.
The conditions of data set [10]: cited from earlier work.
Another data set addresses TSPO in the mouse brain (Mus musculus, UniProt P50637). As to the kind of experiment: PET imaging of radioligands in mouse brain, baseline and PK11195 preblock. Type of data set: in vivo.
Where [11] appears, read: read-out: human U87MG Ki, [3H]PK11195 1 nM, 90 min at 0 °C, n = 3.
Where [12] appears, read: read-out: LAB Ki, human cerebellum, three LAB subjects, 1 h at 37 °C.
Setting [13] is: read-out: HAB Ki, human cerebellum, three HAB subjects, 1 h at 37 °C.
Setting [14] is: read-out: rat kidney Ki, [3H]PK11195 1 nM, 90 min at 0 °C, n = 3.
Where [15] appears, read: lipE = pKi – logD, data from ref 27.

Read-outs that look alike come from different tables or passages of the source.

Sequence of TSPO in human U87MG cells (P30536 whole entry): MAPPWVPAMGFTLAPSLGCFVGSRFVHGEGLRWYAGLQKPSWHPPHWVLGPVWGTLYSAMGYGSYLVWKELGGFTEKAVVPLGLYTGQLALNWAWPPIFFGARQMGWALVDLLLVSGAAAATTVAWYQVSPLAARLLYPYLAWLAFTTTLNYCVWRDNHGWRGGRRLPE
T2 sequence (P30536 whole entry): as above
T1 sequence (P30536 2-169): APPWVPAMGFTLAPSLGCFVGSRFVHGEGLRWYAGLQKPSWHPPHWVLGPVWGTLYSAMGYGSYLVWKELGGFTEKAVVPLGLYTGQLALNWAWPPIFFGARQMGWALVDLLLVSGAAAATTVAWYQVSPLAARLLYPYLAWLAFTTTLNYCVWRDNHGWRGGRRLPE

By Ki is commonly meant a measure of affinity in units of concentration, obtained from inhibition or displacement. Take `CC[C@@H](C)N(C)C(=O)c1nc(-c2ccccc2F)c2ccccc2n1` [3a, (R)-(N-sec-Butyl)-4-(2-fluorophenyl)-N-methylquinazoline-2-carboxamide]: in [1], the “lipE human U87MG” value is reported as 5.21. Also, the Ki was determined as 5.64 ± 0.66 nM in data set [1] (setting [11]), 25 ± 11.6 nM in [3] (setting [12]), 9 ± 9.5 nM in data set [4] (setting [13]) and 4.19 ± 0.35 nM on TSPO in rat kidney [5] (setting [14]). Moreover, the “LAB to HAB Ki ratio” value in [2] worked out at 2.78. In the data set “Measurement of logD”, this molecule registered a logD7.4 of 3.04 ± 0.03. In data set [4], the “lipE HAB” value came to 5.01. This molecule also had a lipE rat kidney on TSPO in rat kidney [5] of 5.34.

Consider `CC[C@@H](C)N(C)C(=O)c1nc(-c2cccc(F)c2)c2ccccc2n1` [3b, (R)-(N-sec-Butyl)-4-(3-fluorophenyl)-N-methylquinazoline-2-carboxamide], for which the “lipE human U87MG” value in [1] was found to be 5.20. In addition, the Ki is 5.09 ± 0.65 nM in [1] (setting [11]), 24.9 ± 12.7 nM in data set [3] (setting [12]), 9.1 ± 8.1 nM in data set [4] (setting [13]) and 5.17 ± 0.63 nM on TSPO in rat kidney [5] (setting [14]). Further, in data set [2], the “LAB to HAB Ki ratio” value stood at 2.74. Moreover, the logD7.4 in the data set “Measurement of logD” is 3.09 ± 0.01. Further, the “lipE HAB” value in data set [4] is 4.95. For the same molecule, at TSPO in rat kidney [5], the lipE rat kidney was found to be 5.20.

Take `CC[C@@H](C)N(C)C(=O)c1nc(-c2ccc(F)cc2)c2ccccc2n1` [3c, (R)-(N-sec-Butyl)-4-(4-fluorophenyl)-N-methylquinazoline-2-carboxamide]: the “lipE human U87MG” value in data set [1] is on record as 5.14. Besides, the Ki turned out to be 7.03 ± 0.66 nM in data set [1] (setting [11]), 44.5 ± 34.4 nM in [3] (setting [12]), 15.3 ± 10.3 nM in [4] (setting [13]) and 7.41 ± 0.82 nM at TSPO in rat kidney [5] (setting [14]). The “LAB to HAB Ki ratio” value in [2] was determined as 2.91. In the data set “Measurement of logD”, this molecule yielded a logD7.4 of 3.01 ± 0.02. Also, the “lipE HAB” value in data set [4] is 4.81. The molecule further had a lipE rat kidney on TSPO in rat kidney [5] of 5.12.

The logD is lipophilicity at a set pH, counting ionised and neutral species. Higher therefore signals a more lipophilic compound. As for `CC[C@@H](C)N(C)C(=O)c1nc(-c2ccccc2C(F)(F)F)c2ccccc2n1` [3d, (R)-N-(sec-Butyl)-N-methyl-4-(2-(trifluoromethyl)phenyl)-quinazoline-2-carboxamide], the Ki was determined as 3.18 ± 0.17 nM in data set [1], 37.1 ± 30.2 nM in [3], 6.8 ± 8.1 nM in data set [4] and 3.74 ± 0.1 nM on TSPO in rat kidney [5]. The “lipE human U87MG” value in [1] was 5.25. Moreover, in data set [2], the “LAB to HAB Ki ratio” value amounted to 5.46. This molecule displayed a log distribution coefficient (logD) in “Measurement of logD” of 3.25 ± 0.03. This molecule returned a lipE rat kidney at TSPO in rat kidney [5] of 5.18.

For the molecule `CC[C@@H](C)N(C)C(=O)c1nc(-c2cccc(C(F)(F)F)c2)c2ccccc2n1` [3e, (R)-N-(sec-Butyl)-N-methyl-4-(3-(trifluoromethyl)phenyl)-quinazoline-2-carboxamide], in data set [1], the Ki worked out at 1.19 ± 0.17 nM and the “lipE human U87MG” value worked out at 5.21. In addition, in data set [2], the “LAB to HAB Ki ratio” value came out at 1.98. Further, in data set [3], affinity was put at a Ki of 36.9 ± 38.5 nM. For the same molecule, in “Measurement of logD”, the logD was found to be 3.71 ± 0.03. In data set [4], the affinity corresponds to a Ki of 18.6 ± 15.7 nM and the “lipE HAB” value stood at 4.02. Further, on TSPO in rat kidney [5], affinity was put at a Ki of 1.44 ± 0.21 nM and the lipE rat kidney turned out to be 5.14.

With `CC[C@@H](C)N(C)C(=O)c1nc(-c2ccc(C(F)(F)F)cc2)c2ccccc2n1` [3f, (R)-N-(sec-Butyl)-N-methyl-4-(4-(trifluoromethyl)phenyl)-quinazoline-2-carboxamide], in [1], the Ki worked out at 2.42 ± 0.66 nM and the “lipE human U87MG” value was 4.69. Besides, the “LAB to HAB Ki ratio” value in data set [2] turned out to be 0.8. The same molecule came in with a Ki in data set [3] of 4 ± 5 nM. The log distribution coefficient (logD) in the data set “Measurement of logD” is 3.93 ± 0.01. Also, in data set [4], the Ki came to 5 ± 3.9 nM and the “lipE HAB” value is recorded as 4.37. On TSPO in rat kidney [5], this molecule showed a Ki of 4.39 ± 0.14 nM and a lipE rat kidney of 4.43.

Regarding `CC[C@@H](C)N(C)C(=O)c1nc(-c2ccccc2Cl)c2ccccc2n1` [ER176, (R)-N-(sec-butyl)-4-(2-chlorophenyl)-N-methylquina-zoline-2-carboxamide], the lipE rat kidney at TSPO in rat kidney [6] (setting [15]) is 4.96. The Ki at TSPO in rat kidney [6] (read-out: rat kidney Ki) was 3.1 ± 0.3 nM; in data set [8], 1.89 nM; in data set [9] (read-out: HAB Ki), 1.48 nM. Further, the “LAB to HAB Ki ratio” value in data set [7] is 1.28. Further, the “lipE HAB” value in data set [9] (setting [15]) was 5.28. Also, the logD7.4 in [10] was 3.55 ± 0.02.

Regarding `CCC(C)N(C)C(=O)c1cc2ccccc2c(-c2ccccc2Cl)n1` (stereo not shown) [PK11195, reference compound], in “Measurement of logD”, the logD7.4 worked out at 3.97 ± 0.02.

As for `CC[C@@H](C)N([11CH3])C(=O)c1nc(-c2ccccc2Cl)c2ccccc2n1` [[^11C]ER176], at TSPO in the mouse brain (PK11195 5 mg/kg i.v. preblock, baseline vs preblock, 80–100 min), the “blocking effect of PK11195 on brain uptake” value is reported as 72%. Also, the “peak radioactivity uptake in the brain” value at TSPO in the mouse brain (mouse whole brain, baseline, i.v. injection) is on record as “around 1.0 SUV”. Besides, the “estimated brain TSPO occupancy at baseline” value at TSPO in the mouse brain (occupancy by carrier, estimated from brain concentration and molar activity) was 2.6%.
